Test results reported in ChEMBL document CHEMBL1138035, “Antitumor agents. 250. Design and synthesis of new curcumin analogues as potential anti-prostate cancer agents” (J Med Chem, 2006).

Tests used:
[1] = test system: PC-3; assay: Cytotoxicity against human PC3 cell line; type: functional, cell-based
[2] = test system: LNCaP; assay: Cytotoxicity against human LNCaP cell line; type: functional, cell-based
[3] = target: T1, Androgen receptor (Homo sapiens) (UniProt P10275); assay: Antiandrogenic activity against human LNCaP cell line by AR transactivation assay in presence of […] at 5 uM; type: functional, cell-based
T1 sequence (whole entry): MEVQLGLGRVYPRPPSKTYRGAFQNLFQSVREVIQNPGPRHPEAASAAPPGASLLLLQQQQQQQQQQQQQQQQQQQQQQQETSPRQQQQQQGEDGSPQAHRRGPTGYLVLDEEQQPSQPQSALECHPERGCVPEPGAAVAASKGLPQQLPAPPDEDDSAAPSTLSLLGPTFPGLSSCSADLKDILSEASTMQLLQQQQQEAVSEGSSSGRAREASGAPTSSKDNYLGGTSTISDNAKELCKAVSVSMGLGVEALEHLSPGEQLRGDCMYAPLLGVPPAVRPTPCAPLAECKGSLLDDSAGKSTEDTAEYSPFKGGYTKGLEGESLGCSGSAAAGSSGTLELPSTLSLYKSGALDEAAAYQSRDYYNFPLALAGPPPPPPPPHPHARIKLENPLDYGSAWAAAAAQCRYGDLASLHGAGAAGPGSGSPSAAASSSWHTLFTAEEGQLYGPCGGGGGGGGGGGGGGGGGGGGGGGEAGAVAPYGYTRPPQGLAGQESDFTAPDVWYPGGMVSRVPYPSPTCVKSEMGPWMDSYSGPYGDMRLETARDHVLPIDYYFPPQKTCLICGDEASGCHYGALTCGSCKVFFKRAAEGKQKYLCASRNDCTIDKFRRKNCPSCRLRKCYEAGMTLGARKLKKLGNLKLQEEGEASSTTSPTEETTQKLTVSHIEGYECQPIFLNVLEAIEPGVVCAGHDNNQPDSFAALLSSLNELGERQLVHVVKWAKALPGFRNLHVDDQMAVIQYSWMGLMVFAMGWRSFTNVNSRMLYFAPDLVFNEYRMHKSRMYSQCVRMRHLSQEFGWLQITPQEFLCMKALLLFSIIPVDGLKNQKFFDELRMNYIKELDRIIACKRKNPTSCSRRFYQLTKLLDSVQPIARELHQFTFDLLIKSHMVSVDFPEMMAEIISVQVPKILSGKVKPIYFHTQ
How it was run: (§1)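 LNCaP cells (endogenous mutant AR), kept in RPMI with 10% fetal calf serum and antibiotics, were plated 48 h before transfection. They were transfected for 5 h (SuperFect) with MMTV-luciferase reporter plus pRL-SV40 internal control, then moved to RPMI with 10% charcoal dextran-stripped serum. After 24 h, cells got 1 nM DHT plus compound for 24 h. Read-out was dual luciferase normalized to the internal control, as % of DHT-alone transactivation.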

[4] = target: T1, Androgen receptor (Homo sapiens); assay: Antiandrogenic activity against human PC3 cell line transfected with wild-type AR by AR transactivation assay in presence of […] at 5 uM; type: functional, cell-based; settings: PC-3
How it was run: (§2)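 PC-3 host cells (no functional AR), kept in DMEM with 10% fetal calf serum and antibiotics, were plated 24 h before transfection. They were transfected for 5 h (SuperFect) with wild-type AR plasmid pSG5AR, MMTV-luciferase reporter and pRL-SV40 control, then moved to DMEM with 10% charcoal-stripped serum. After 24 h, cells got 1 nM DHT plus compound for 24 h. Dual-luciferase signal was normalized to the internal control and given as % of DHT-only.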

[5] = target: T1, Androgen receptor (Homo sapiens); assay: Antiandrogenic activity against human LNCaP cell line by AR transactivation assay in presence of […] at 3 uM; type: functional, cell-based; how it was run: as §1
[6] = target: T1, Androgen receptor (Homo sapiens); assay: Antiandrogenic activity against human PC3 cell line transfected with wild-type AR by AR transactivation assay in presence of […] at 3 uM; type: functional, cell-based; settings: PC-3; how it was run: as §2
[7] = test system: PC-3; assay: Inhibition of growth of human PC3 cell line at 20 ug/ml; type: functional
How it was run: (§3)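 Growth assay in human prostate cancer cells (LNCaP in RPMI, PC-3 in DMEM, each with 10% fetal calf serum and antibiotics). Cells were exposed to compound for 2 days. Value is % inhibition of cell growth at 20 μg/ml. Variation between replicate experiments was ≤5%.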

[8] = test system: LNCaP; assay: Inhibition of growth of human LNCaP cell line at 20 ug/ml; type: functional; how it was run: as §3
[9] = Homo sapiens, PC-3, read-out: IC50

| SMILES | IC50 [1, 9] | IC50 [2] | also measured |
| --- | --- | --- | --- |
| COc1cc(/C=C/C(O)=C/C(C)=O)ccc1O | 8 µM | 6.2 µM |  |
| COc1ccc(/C=C/C(O)=C/C(C)=O)c(OC)c1 | 12.3 µM | 9.9 µM |  |
| COc1ccc(/C=C/C(=O)C(C)(F)C(=O)/C=C/c2ccc(OC)c(OC)c2)cc1OC | 4.6 µM | 6.4 µM |  |
| CCO/C(O)=C/C=C(C(=O)/C=C/c1ccc(OC)c(OC)c1)C(=O)/C=C/c1ccc(OC)c(OC)c1 | 1 µM | 0.2 µM | Activity [3]: 6%; Activity [4]: 40% |
| CCO/C(O)=C/C=C(C(=O)/C=C/c1ccc(OC2CCCCO2)c(OC)c1)C(=O)/C=C/c1ccc(OC2CCCCO2)c(OC)c1 (stereo not given) | 3.1 µM | 2.6 µM | Activity [5]: 54%; Activity [6]: 46% |
| COc1ccc(/C=C/C(=O)/C=C(O)/C=C/c2ccc(OC)c(OC)c2OC)c(OC)c1OC | 8.1 µM | 4.8 µM |  |
| CCOC(=O)CCC(F)(C(=O)/C=C/c1ccc(OC2CCCCO2)c(OC)c1)C(=O)/C=C/c1ccc(OC2CCCCO2)c(OC)c1 (stereo not given) | 6.3 µM | 7.3 µM |  |
| CCOC(=O)CC/C(C(C)=O)=C(O)\C=C\c1ccc(O)c(OC)c1 | 43.7 µM | 51.5 µM |  |
| COc1cc(/C=C/C(O)=C/C(=O)/C=C/c2ccc(CO)o2)ccc1O | 9 µM | 7.3 µM |  |
| COc1cc(/C=C/C(=O)/C=C(O)/C=C/c2ccc(OCC=C(C)C)c(OC)c2)ccc1OCC=C(C)C | > 19.8 µM | 6.1 µM | inhibition at 20 µg/mL [7]: 41% |
| COc1ccc(CCC(=O)CC(O)CCc2ccc(OC)c(OC)c2)cc1OC (stereo not given) |  | 10.8 µM | inhibition at 20 µg/mL [7]: 33% |
| COc1cc(/C=C/C(O)=C/C(=O)/C=C/c2ccc[nH]2)ccc1O | 15.4 µM | 13.6 µM |  |
| COc1cc(/C=C/C(=O)/C=C/c2ccc(O)c(OC)c2)ccc1O | 2.4 µM | 1.4 µM |  |
| COc1cc(/C=C/C(=O)CC(=O)/C=C/c2ccc(O)c(OC)c2)ccc1O [CURCUMIN] | 7.7 µM | 3.8 µM |  |
| COc1ccc(/C=C/C(=O)/C=C(O)/C=C/c2ccc(OC)c(C)c2)cc1C | > 27.4 µM | 7.7 µM | inhibition at 20 µg/mL [7]: 44% |
| COc1ccc(/C=C/C(=O)NC(=O)/C=C/c2ccc(OC)c(OC)c2)cc1OC | > 10 µM | 2.2 µM | inhibition at 20 µg/mL [7]: 36% |
| CCOC(=O)CC/C(C(=O)/C=C/c1ccc(OC2CCCCO2)c(OC)c1)=C(O)\C=C\c1ccc(OC2CCCCO2)c(OC)c1 (stereo not given) | 12.3 µM | 4.2 µM |  |
| CCOC(=O)CC\C(C(=O)/C=C/C=C/c1ccc(O)c(OC)c1)=C(O)/C=C/C=C/c1ccc(O)c(OC)c1 | 6.4 µM | 3.1 µM |  |
| COc1cc(OC)c(OC)cc1/C=C/C(O)=C/C(C)=O | 10.5 µM | 12.5 µM |  |
| COc1ccc(/C=C/C(O)=C/C(=O)/C=C/c2ccc(OC)c(OC)c2)cc1O | 5.5 µM | 4.8 µM |  |
| COc1ccc(/C=C/C(=O)C(/C=C/CO)=C(O)/C=C/c2ccc(OC)c(OC)c2)cc1OC | 1.3 µM | 0.2 µM |  |
| COc1ccc(/C=C/C(=O)C(C)C(=O)/C=C/c2ccc(OC)c(OC)c2)cc1OC | 3.5 µM | 5.8 µM |  |
| COc1ccc(/C=C/C(O)=C/C(C)=O)cc1O | 6.1 µM | 5.3 µM |  |
| COc1ccc(/C=C/C(O)=C/C(C)=O)cc1OC | 7 µM | 6.6 µM |  |

| SMILES | IC50 [1, 9] | IC50 [2] | also measured |
| --- | --- | --- | --- |
| COc1ccc(/C=C/C(=O)/C=C/c2ccc(OC)c(OC)c2)cc1OC | 3.8 µM | 3.4 µM |  |
| COc1ccc(/C=C/C(O)=C/C(C)=O)c(OC)c1OC | 7.8 µM | 5.8 µM |  |
| COc1cc(/C=C/C=C/C(=O)/C=C(O)/C=C/C=C/c2ccc(O)c(OC)c2)ccc1O | 10.6 µM | 4.4 µM |  |
| COc1cc(OC)c(OC)cc1/C=C/C(=O)/C=C(O)/C=C/c1cc(OC)c(OC)cc1OC | 2.4 µM | 2.9 µM |  |
| COc1ccc(/C=C/C(O)=C/C(=O)/C=C/c2ccc(OC)c(OC)c2OC)cc1OC | 9.1 µM | 7.7 µM |  |
| COc1cc(OC)c(OC)cc1/C=C/C(=O)/C=C(O)/C=C/c1ccc(OC)c(OC)c1 | 8.2 µM | 8.6 µM |  |
| COc1cc(/C=C/C(=O)/C=C(O)/C=C/c2ccc(OC)c(OC)c2)ccc1O | 6 µM | 3.3 µM |  |
| O=C(/C=C(O)/C=C/c1ccc(CO)o1)/C=C/c1ccc(CO)o1 |  |  | inhibition at 20 µg/mL [7]: 37%; inhibition at 20 µg/mL [8]: 37% |
| COc1ccc(/C=C/C(=O)CC(O)/C=C/c2ccc(OC)c(OC)c2)cc1OC (stereo not given) | 18.4 µM | 17.7 µM |  |
| CCNC(=O)/C=C/C(C(=O)/C=C/c1ccc(OC)c(OC)c1)=C(O)\C=C\c1ccc(OC)c(OC)c1 | 1.2 µM | 0.6 µM |  |
| CCOC(=O)CCC(F)(C(=O)/C=C/c1ccc(O)c(OC)c1)C(=O)/C=C/c1ccc(O)c(OC)c1 | 9.8 µM | 6.3 µM |  |
| COc1ccc(/C=C/C(=O)/C=C(O)/C=C/c2ccc(OC)c(OC)c2)cc1OC | 1.1 µM | 1.3 µM |  |
| COc1cc(/C=C/C(O)=C/C(=O)/C=C/c2cccs2)ccc1O | 7.7 µM | 6.3 µM |  |
| COc1ccc(/C=C/C(=O)/C=C(O)/C=C/c2ccc(OC)c(O)c2)cc1O | 8.6 µM | 10.9 µM |  |
| Cc1cc(/C=C/C(=O)/C=C(O)/C=C/c2ccc(O)c(C)c2)ccc1O |  | 1.8 µM | IC50 ([1]; pc-3): 4.8 µM |
| COc1ccc(/C=C/C(=O)C(/C=C/C#N)=C(O)/C=C/c2ccc(OC)c(OC)c2)cc1OC | 0.7 µM | 0.2 µM | Activity [3]: 42%; Activity [4]: 68% |
| COc1ccc(/C=C/C(=O)/C=C(O)/C=C/c2ccc(OC)cc2OC)c(OC)c1 |  | 11.8 µM | inhibition at 20 µg/mL [7]: 45% |
| CCOC(=O)CC/C(C(=O)/C=C/c1ccc(O)c(OC)c1)=C(O)\C=C\c1ccc(O)c(OC)c1 | 5.1 µM | 1.5 µM | Activity [3]: 4%; Activity [4]: 13% |
| CCOc1ccc(/C=C/C(=O)/C=C(O)/C=C/c2ccc(OCC)c(OC)c2)cc1OC | 20.3 µM | 6.5 µM |  |
| COc1cc(/C=C/C(=O)/C(C(C)=O)=C(O)/C=C/c2ccc(O)c(OC)c2)ccc1O | 23.4 µM | 8.8 µM |  |
| COc1ccc(/C=C/C(=O)/C=C/c2ccc(OC)cc2OC)c(OC)c1 | 18.7 µM | 21.8 µM |  |
| CCOC(=O)CC/C(C(=O)/C=C/c1ccc(OC)c(OC)c1)=C(O)\C=C\c1ccc(O)c(OC)c1 | 6.3 µM | 2.1 µM |  |
| CCO/C(O)=C/C=C(C(=O)/C=C/c1ccc(O)c(OC)c1)C(=O)/C=C/c1ccc(O)c(OC)c1 | 11.7 µM | 7 µM |  |
